Paper PMC8717589 (ACS Omega, 2021)
Where two headings read alike, the source gives them in different places.

What was measured:
Cytotoxicity assay [1] = format: cell-based, canine; conditions: dog, DH82 cells
Procedure, shortened: (§1)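 THP-1 (RPMI-1640, 10% FBS; 5 × 10^6 cells/mL) were PMA-differentiated (20 ng/mL, 48 h). DH82 (EMEM, 15% FBS; 2 × 10^5/well) were attached overnight. Both were exposed 72 h at 37 °C to 2, 10, 20, 80 and 200 μM, with DMSO control, in duplicate. Read-out was MTS/PMS A492, with % inhibition at 200 μM.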

DH82 cells = test: Cytotoxicity assay; format: cell-based, canine; conditions: IC50 on L. infantum MHOM/TN/80/IPT1; CC50 72 h
Procedure, shortened: as §1

[2] = test system: L. infantum MHOM/TN/80/IPT1 promastigotes; test: L. infantum promastigotes viability assay; format: cell-based, Leishmania infantum; conditions: 72 h; for inhibition at 20 µM: read-out: Percentage of inhibition at 20 μM, L. infantum MHOM/TN/80/IPT1
Procedure, shortened: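 Late log/stationary promastigotes were seeded in RPMI-PY at 2.5 × 10^6/mL. They were treated 72 h at 26 °C with 1:2 or 2:3 dilutions from 20 to 0.31 μM, with DMSO vehicle control, in duplicate. MTS/PMS was added at 26 °C until formazan formed, then A492 was read. Growth inhibition is relative to DMSO. IC50 from a normalized-response nonlinear fit with unconstrained Hill slope. Mean and 95% CI, ≥3 independent experiments.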

Cytotoxicity assay [3] = format: cell-based, human; conditions: human, PMA-differentiated THP-1 cells (macrophage-like)
Procedure, shortened: as §1

THP-1 cells = test: Cytotoxicity assay; format: cell-based, human; conditions: for THP-1 selectivity index (CC50/IC50): IC50 on L. infantum MHOM/TN/80/IPT1, CC50 72 h
Procedure, shortened: as §1

[4] = Leishmania infantum, read-out: L. infantum MHOM/TN/80/IPT1 IC50 (95% CI), promastigotes, 72 h, MTS

Compound | CC50 at 72 h (Cytotoxicity assay [1]) [µM] | DH82 selectivity index (CC50/IC50) (DH82 cells) | IC50 [2, 4] [µM] | CC50 at 72 h (Cytotoxicity assay [3]) [µM] | THP-1 selectivity index (CC50/IC50) (THP-1 cells) | inhibition at 20 µM ([2]; Leishmania infantum) [%] | IC50 ([2]; read-out: L. infantum MHOM/TN/80/IPT1 IC50 (95% CI), promastigotes, MTS) [µM] | inhibition at 200 µM (THP-1 cells; Homo sapiens, THP-1, 72 h, read-out: Percentage of inhibition at 200 μM, THP-1) [%]
COC(=O)c1c(C)ncn1CC(c1c[nH]c2ccc(C)cc12)c1c[nH]c2ccc(C)cc12 [2b] | 24.8 | 3.2 | 7.7 | 26.9 | 3.5 |  |  | 
CCCCCCCCCCCCCCCCOP(=O)([O-])OCC[N+](C)(C)C [Milt, miltefosine, reference compound] | 95.9 | 33.6 | 2.9 | 27.8 | 9.8 |  |  | 
CCOC(=O)c1c(C(=O)OC)cn(CC(c2cn(C)c3cc(Br)ccc23)c2cn(C)c3cc(Br)ccc23)c1C [1d] |  |  | > 20 |  |  | 11 |  | 
COC(=O)c1c(C)ncn1CC(c1c[nH]c2cc(Br)ccc12)c1c[nH]c2cc(Br)ccc12 [2d] | 18.9 | 2.2 | 8.5 | 15.4 | 1.8 |  |  | 
COC(=O)c1c(C)ncn1CC(c1c[nH]c2ccccc12)c1c[nH]c2ccccc12 [2a] | 35.3 | 3.5 | 10 | 37.9 | 3.8 |  |  | 
c1ccc2c(Cc3c[nH]c4ccccc34)c[nH]c2c1 [DIM, 3,3′-diindolylmethane, reference compound] |  |  | > 20 |  |  | 10 |  | 
CCc1ncn(CC(c2c[nH]c3ccc(C)cc23)c2c[nH]c3ccc(C)cc23)c1C(=O)OC [2c] | 23.5 | 2.3 | 10 | 38.6 | 3.8 |  |  | 
CCOC(=O)c1c(C)ncn1CC(c1cn(C)c2ccc([N+](=O)[O-])cc12)c1cn(C)c2ccc([N+](=O)[O-])cc12 [2f] | > 200 | >41 | 4.9 | 35.1 | 7.2 |  |  | 
C[C@@H]1[C@H](O)[C@@H](C)/C=C/C=C/C=C/C=C/C=C/C=C/C=C/[C@H](O[C@@H]2O[C@H](C)[C@@H](O)[C@H](N)[C@@H]2O)C[C@@H]2O[C@](O)(C[C@@H](O)C[C@@H](O)[C@H](O)CC[C@@H](O)C[C@@H](O)CC(=O)O[C@H]1C)C[C@H](O)[C@H]2C(=O)O [Amph B, amphotericin B, reference compound] | > 200 | >3333 | 0.064 | 2.8 | 45.8 |  |  | 
CCOC(=O)c1cn(CC(c2cn(C)c3ccc(C)cc23)c2cn(C)c3ccc(C)cc23)c(C)c1C(=O)OC [1c] |  |  | > 20 |  |  | 43 |  | 
Cc1cn(CC(c2cn(C)c3ccccc23)c2cn(C)c3ccccc23)nn1 [3b] | 31.9 | 3.9 | < 8 | > 200 | >25 |  | 8.1 | 33
COC(=O)c1c(C)ncn1CC(c1cn(C)c2ccccc12)c1cn(C)c2ccccc12 [2e] | 24.3 | 5.0 | 4.9 | 55.4 | 11.3 |  |  | 
Cc1cn(CC(c2c[nH]c3ccccc23)c2c[nH]c3ccccc23)nn1 [3a] |  |  | > 20 |  |  | 22 |  | 
N=C(N)c1ccc(OCCCCCOc2ccc(C(=N)N)cc2)cc1 [Pent, pentamidine, reference compound] | 10.6 |  | 2.6 | 103 |  |  |  | 
